As usually defined, the IC50 is the concentration needed to halve the response being measured. A word on the inhibition: it is the relative decrease from the control value, in per cent.

A short description of experiment [1]: Inhibition of MAGL mediated [14C]2-arachidonoyl glycerol hydrolysis in african green monkey COS cells. The class given is cell-based. The following applies: Chlorocebus aethiops. The essentials:
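The 10,000 g cytosolic fraction of COS cells overexpressing DAGLα was used as the MAGL source. It was incubated with radiolabelled synthetic 2-arachidonoylglycerol (1.0 mCi/mmol) in 50 mM Tris-HCl, pH 7.0, at 37 °C for 20 min. Lipids were then extracted with 2 volumes of chloroform/methanol 2:1 and lyophilized.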

For experiment [2], the target named is T1, Diacylglycerol lipase-alpha (Homo sapiens, UniProt Q9Y4D2).
T1 sequence (Q9Y4D2 whole entry): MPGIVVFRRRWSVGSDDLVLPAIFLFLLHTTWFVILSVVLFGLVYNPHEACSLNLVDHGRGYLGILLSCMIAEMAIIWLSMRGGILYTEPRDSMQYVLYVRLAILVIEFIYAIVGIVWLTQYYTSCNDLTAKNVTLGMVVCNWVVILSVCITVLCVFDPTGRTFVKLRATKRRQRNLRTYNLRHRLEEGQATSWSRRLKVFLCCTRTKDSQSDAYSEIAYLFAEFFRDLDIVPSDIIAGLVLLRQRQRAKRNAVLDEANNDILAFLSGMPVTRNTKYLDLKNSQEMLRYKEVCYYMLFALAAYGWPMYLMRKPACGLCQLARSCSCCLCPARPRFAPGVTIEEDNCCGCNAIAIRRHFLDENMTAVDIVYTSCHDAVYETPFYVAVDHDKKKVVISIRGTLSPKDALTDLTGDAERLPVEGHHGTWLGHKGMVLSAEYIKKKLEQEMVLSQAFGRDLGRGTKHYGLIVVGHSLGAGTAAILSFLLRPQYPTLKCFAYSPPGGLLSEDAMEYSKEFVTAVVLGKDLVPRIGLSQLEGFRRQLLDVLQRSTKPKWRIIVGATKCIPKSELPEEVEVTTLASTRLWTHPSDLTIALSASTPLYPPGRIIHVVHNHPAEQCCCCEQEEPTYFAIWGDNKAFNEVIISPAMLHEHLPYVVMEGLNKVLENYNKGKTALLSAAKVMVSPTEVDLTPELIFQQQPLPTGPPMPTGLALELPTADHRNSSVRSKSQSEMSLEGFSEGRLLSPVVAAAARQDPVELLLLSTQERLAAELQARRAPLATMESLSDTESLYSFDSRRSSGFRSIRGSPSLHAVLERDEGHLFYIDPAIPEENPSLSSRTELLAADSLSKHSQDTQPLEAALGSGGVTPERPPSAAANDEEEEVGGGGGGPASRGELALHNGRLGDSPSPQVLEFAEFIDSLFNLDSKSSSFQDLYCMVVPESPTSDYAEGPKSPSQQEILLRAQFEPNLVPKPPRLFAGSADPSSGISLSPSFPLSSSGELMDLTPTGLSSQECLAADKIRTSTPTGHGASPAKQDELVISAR
In words: Inhibition of human recombinant DAGLalpha mediated sn-1-[14C]oleoyl-2-arachidonoyl-glycerol hydrolysis to 2-AG overexpressed in COS cells after 20 mins. The class given is cell-based. A digest of the protocol:
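COS cells overexpressing DAGLα were harvested in Tris-HCl pH 7, Dounce-homogenized and spun at 800 g then 10 000 g at 4 °C. The 10 000 g membrane fraction was incubated with sn-1-[14C]oleoyl-2-arachidonoyl-glycerol in 50 mM Tris-HCl with 1 mM CaCl2, pH 7.0, for 20 min at 37 °C. Lipids were extracted with CHCl3/MeOH 2:1 and separated by silica TLC (CHCl3/MeOH/NH4OH 85/15/1). [14C]Oleic acid bands were β-counted.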

The target in experiment [3] is T2, Fatty-acid amide hydrolase 1 (Rattus norvegicus, UniProt P97612).
T2 sequence (P97612 whole entry): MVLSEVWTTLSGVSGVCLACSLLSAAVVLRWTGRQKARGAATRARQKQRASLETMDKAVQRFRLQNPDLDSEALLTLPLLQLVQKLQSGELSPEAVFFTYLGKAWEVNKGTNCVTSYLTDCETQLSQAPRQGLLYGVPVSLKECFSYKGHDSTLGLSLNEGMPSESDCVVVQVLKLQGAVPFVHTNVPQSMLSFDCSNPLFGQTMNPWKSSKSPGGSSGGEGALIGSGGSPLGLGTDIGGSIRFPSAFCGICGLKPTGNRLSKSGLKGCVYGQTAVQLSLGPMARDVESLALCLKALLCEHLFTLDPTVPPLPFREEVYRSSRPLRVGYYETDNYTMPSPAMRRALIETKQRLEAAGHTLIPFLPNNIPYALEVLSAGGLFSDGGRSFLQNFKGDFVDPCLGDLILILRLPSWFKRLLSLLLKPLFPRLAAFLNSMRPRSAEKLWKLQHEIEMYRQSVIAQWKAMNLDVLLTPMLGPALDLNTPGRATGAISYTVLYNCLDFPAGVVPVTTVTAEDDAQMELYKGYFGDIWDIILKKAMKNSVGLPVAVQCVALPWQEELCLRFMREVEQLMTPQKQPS
In words: Inhibition of FAAH mediated [14C]anandamide hydrolysis in rat brain after 30 mins. The class given is tissue-based. The essentials: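 Rat brain membranes incubated with test compounds and [14C]anandamide in 50 mM Tris-HCl, pH 9, for 30 min at 37 °C. After extraction with 2 volumes CHCl3/MeOH 2:1, [14C]ethanolamine in the aqueous phase was scintillation-counted. IC50 was taken as the concentration giving 50% inhibition of hydrolysis.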

Experiment [4] has as its system RBL-2H3. In words: Inhibition of [14C]anandamide uptake in rat RBL-2H3 cells preincubated 10 mins before addition of [14C]anandamide. The class given is functional, cell-based. More on the design: inhibition (INH): concentration or dose not given beside the values. The following applies: for IC50: Rattus norvegicus, RBL-2H3. The essentials: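 Intact RBL-2H3 cells were pre-exposed to inhibitor at varying concentrations for 10 min, then given [14C]anandamide (10,000 cpm) for 90 s at 37 °C. Uptake was taken as the residual label in the medium after CHCl3/CH3OH 2:1 extraction, read by scintillation counting of the organic phase. Non-specific binding was defined with excess unlabelled anandamide. IC50 was calculated from the inhibition data.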

For experiment [5], the system named is RBL-2H3. In words: Inhibition of [14C]anandamide uptake in rat RBL-2H3 cells at 0.1 uM preincubated 10 mins before addition of [14C]anandamide. The class given is functional. A digest of the protocol:
(§1)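 RBL-2H3 cells were given inhibitor at 0.1 or 1 µM for 10 min, then [14C]anandamide (10,000 cpm) for 90 s at 37 °C. Uptake was read as residual medium label in the organic extract, and [14C]ethanolamine was counted in the aqueous phase in the same experiment. Results are % inhibition of uptake, N=4.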

Experiment [6] has as its system RBL-2H3. In words: Inhibition of [14C]anandamide uptake in rat RBL-2H3 cells at 1 uM preincubated 10 mins before addition of [14C]anandamide. The class given is functional. The essentials:
as §1

Experiment [7] addresses T3, Fatty-acid amide hydrolase 1 (Rattus norvegicus) (UniProt P97612).
T3 sequence (whole entry): T2 sequence (P97612 whole entry)
In words: Inhibition of FAAH mediated [14C]anandamide hydrolysis in rat RBL-2H3 cells at 1 uM after 30 mins.

The target in experiment [8] is T3, Fatty-acid amide hydrolase 1 (Rattus norvegicus). In words: Inhibition of FAAH mediated [14C]anandamide hydrolysis in rat RBL-2H3 cells at 0.1 uM after 30 mins.
For another experiment, the system named is Monocyte. In words: Inhibition of anandamide uptake in human monocytes. The class given is functional, cell-based.

Structures are written as SMILES.

Consider `CN(C)C(=O)n1nnnc1Cc1ccc(-c2ccccc2)cc1`, for which the IC50 in experiment [1] is 8.1 µM; in [2], > 10 µM; in [3], 0.0021 µM; in the experiment with RBL-2H3 [4], 0.015 µM. For the same compound, the inhibition at 0.1 µM in the experiment on RBL-2H3 [5] came out at 66.5%. In the experiment with RBL-2H3 [6], the inhibition at 1 µM was 74.2%. The inhibition in [7] was found to be 36.7%; in experiment [8] it was 41.1%.

For `CN(C)C(=O)n1nnnc1CCc1ccccc1`, the IC50 in experiment [1] was 10 µM; in experiment [2] it was 10 µM; in experiment [3] it was 0.0054 µM; in the experiment on RBL-2H3 [4] it was > 10 µM. Besides, the “inhibition (INH)” value with RBL-2H3 [4] turned out to be 15.8%.

On to `CN(C)C(=O)n1nnc(CCCc2ccccc2)n1`, for which the IC50 was 0.11 µM in experiment [1], 0.5 µM in experiment [2], 0.0032 µM in experiment [3] and > 10 µM with RBL-2H3 [4]. For the same compound, the “inhibition (INH)” value in the experiment on RBL-2H3 [4] stood at 16%.

As for `CN(C)C(=O)n1nnnc1CCCc1ccccc1`, the IC50 in experiment [1] was 10 µM; in experiment [2], 10 µM; in experiment [3] it was 0.0027 µM; with RBL-2H3 [4], > 10 µM. The “inhibition (INH)” value with RBL-2H3 [4] turned out to be 18%.

On to `CN(C)C(=O)n1nnnc1CNC(=O)c1cccc(-c2ccccc2)c1`, for which the IC50 was found to be 0.85 µM in experiment [1], 0.34 µM in experiment [2], 0.032 µM in experiment [3] and 0.09 µM in the experiment with RBL-2H3 [4].

On to `CN(C)C(=O)n1nnnc1CNC(=O)CCCCCCc1ccccc1`, for which the IC50 came out at 0.02 µM in [1], 0.2 µM in experiment [2], 0.0037 µM in experiment [3] and 0.851 µM in the experiment on RBL-2H3 [4].

Take `CN(C)C(=O)n1nnc(CNC(=O)c2ccc(N=[N+]=[N-])c(I)c2)n1`: the IC50 was > 10 µM in experiment [1], 4.4 µM in [2], 0.025 µM in experiment [3] and > 1 µM in the experiment with RBL-2H3 [4]. In addition, the “inhibition (INH)” value in the experiment on RBL-2H3 [4] was determined as 9%.

In the experiment with Monocyte, `C=CCOc1ccc(CN(C/C=C/c2ccccc2)CCCC)cc1` returned an IC50 of 0.09 µM.

For the compound `CN(C)C(=O)n1nnnc1CNC(=O)CCCCCCCc1ccccc1`, the IC50 in [1] was 0.04 µM; in experiment [2], 0.57 µM; in experiment [3] it was 0.01 µM; in the experiment on RBL-2H3 [4], > 10 µM. Further, the “inhibition (INH)” value in the experiment on RBL-2H3 [4] was found to be 37.5%.

`CN(C)C(=O)n1nnc(CCc2ccccc2)n1`: the IC50 in [1] is 0.48 µM; in experiment [2] it was 0.6 µM; in [3] it was 0.0035 µM; in the experiment with RBL-2H3 [4], > 10 µM. The “inhibition (INH)” value with RBL-2H3 [4] was 10.9%.

For `CN(C)C(=O)n1nnc(Cc2ccc(-c3ccccc3)cc2)n1`, the IC50 in experiment [1] is 0.02 µM; in experiment [2] it was 0.51 µM; in experiment [3] it was 0.033 µM; in the experiment with RBL-2H3 [4], 0.998 µM.

Take `CN(C)C(=O)n1nnc(CNC(=O)c2ccc(-c3ccccc3)cc2)n1`: the IC50 in experiment [1] was > 10 µM; in experiment [2], > 10 µM; in experiment [3], 0.006 µM; in the experiment on RBL-2H3 [4], 0.985 µM.

Regarding `CN(C)C(=O)n1nnnc1CNC(=O)c1ccc(N=[N+]=[N-])c(I)c1`, the IC50 is 0.35 µM in [1], 0.13 µM in experiment [2], 0.023 µM in experiment [3] and > 1 µM in the experiment with RBL-2H3 [4]. Besides, the “inhibition (INH)” value in the experiment with RBL-2H3 [4] turned out to be 32.4%.

On to `CN(C)C(=O)n1nnc(CNC(=O)CCCCCCCc2ccccc2)n1`, for which the IC50 is 10 µM in experiment [1], 10 µM in experiment [2], 0.0032 µM in [3] and > 10 µM with RBL-2H3 [4]. The “inhibition (INH)” value in the experiment with RBL-2H3 [4] worked out at 18.8%.

With `CN(C)C(=O)n1nnc(CNC(=O)c2cccc(-c3ccccc3)c2)n1`, the IC50 in experiment [1] was 10 µM; in experiment [2] it was > 10 µM; in experiment [3], 0.023 µM; with RBL-2H3 [4], > 10 µM. For the same compound, the “inhibition (INH)” value with RBL-2H3 [4] was 23%.

For `CN(C)C(=O)n1nnc(CNC(=O)CCCCCCc2ccccc2)n1`, the IC50 in experiment [1] is > 10 µM; in [2] it was 10 µM; in experiment [3], 0.0021 µM; in the experiment on RBL-2H3 [4] it was > 10 µM. Moreover, the “inhibition (INH)” value in the experiment on RBL-2H3 [4] was determined as 30%.
